Experimental data taken from ChEMBL document CHEMBL4390678, “Structure-Activity Relationship of Purine and Pyrimidine Nucleotides as Ecto-5'-Nucleotidase (CD73) Inhibitors” (J Med Chem, 2019).

Tests used:
5'-nucleotidase [1] = target: T1, 5'-nucleotidase (Rattus norvegicus, UniProt P21588); experiment: Inhibition of recombinant rat C-terminal His-tagged soluble form of CD73 expressed in baculovirus infected Sf9 insect cells using [2,8-3H]AMP as substrate measured after 25 mins by scintillation counting method
T1 sequence (P21588 whole entry): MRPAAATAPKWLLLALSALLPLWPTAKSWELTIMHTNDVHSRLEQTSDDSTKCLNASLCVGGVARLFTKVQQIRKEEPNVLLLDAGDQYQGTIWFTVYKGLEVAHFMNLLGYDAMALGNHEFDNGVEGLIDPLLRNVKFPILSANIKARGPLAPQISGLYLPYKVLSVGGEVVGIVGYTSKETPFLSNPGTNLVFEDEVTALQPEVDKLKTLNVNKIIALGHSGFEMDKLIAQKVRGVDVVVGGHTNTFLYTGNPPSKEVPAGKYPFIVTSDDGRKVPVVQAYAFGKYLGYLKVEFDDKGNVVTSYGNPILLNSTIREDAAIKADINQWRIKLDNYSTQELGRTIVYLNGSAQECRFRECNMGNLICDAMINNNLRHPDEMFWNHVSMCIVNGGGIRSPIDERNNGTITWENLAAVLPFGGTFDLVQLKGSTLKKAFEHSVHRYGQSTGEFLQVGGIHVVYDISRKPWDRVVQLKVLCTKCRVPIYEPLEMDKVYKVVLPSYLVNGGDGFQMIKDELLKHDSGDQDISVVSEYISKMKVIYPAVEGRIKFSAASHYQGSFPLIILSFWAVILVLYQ
How it was run: (§1)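 Enzyme is soluble rat CD73 from Sf9 cells, 1.63 ng per vial, in 25 mM Tris, 140 mM NaCl, 25 mM NaH2PO4, pH 7.4. […] Stopped by LaCl3 precipitation and GF/B filtration, then counted. Each compound first screened at 1 µM.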

[2] = target: T2, 5'-nucleotidase (Rattus norvegicus) (UniProt P21588); experiment: Inhibition of recombinant rat C-terminal His-tagged soluble form of CD73 expressed in baculovirus infected Sf9 insect cells at 1 uM using [2,8-3H]AMP as substrate measured after 25 mins by scintillation counting method relative to control; how it was run: as §1
T2 sequence (whole entry): T1 sequence (P21588 whole entry)

5'-nucleotidase [3] = target: T3, 5'-nucleotidase (Homo sapiens, UniProt P21589); experiment: Inhibition of recombinant human C-terminal His-tagged soluble form of CD73 expressed in baculovirus infected Sf9 insect cells using [2,8-3H]AMP as substrate measured after 25 mins by scintillation counting method
T3 sequence (P21589 whole entry): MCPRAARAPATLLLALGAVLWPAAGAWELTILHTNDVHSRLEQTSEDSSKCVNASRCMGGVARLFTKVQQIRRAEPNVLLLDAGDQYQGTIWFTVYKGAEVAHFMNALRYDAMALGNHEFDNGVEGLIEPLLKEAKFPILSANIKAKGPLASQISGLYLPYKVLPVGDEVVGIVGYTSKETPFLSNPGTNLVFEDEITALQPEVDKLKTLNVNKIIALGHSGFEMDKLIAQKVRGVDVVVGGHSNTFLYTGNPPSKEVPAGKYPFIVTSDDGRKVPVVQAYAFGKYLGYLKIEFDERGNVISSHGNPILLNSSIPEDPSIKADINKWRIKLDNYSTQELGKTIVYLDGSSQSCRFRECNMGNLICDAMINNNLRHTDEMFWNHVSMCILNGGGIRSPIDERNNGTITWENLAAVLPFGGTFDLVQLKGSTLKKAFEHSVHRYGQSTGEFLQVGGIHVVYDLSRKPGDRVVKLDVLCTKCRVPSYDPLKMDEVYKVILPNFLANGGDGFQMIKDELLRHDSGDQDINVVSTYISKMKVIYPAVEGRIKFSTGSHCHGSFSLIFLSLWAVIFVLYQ
How it was run: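 Soluble human CD73 lacking the GPI signal, with a C-terminal 6xHis tag, secreted from baculovirus-infected Sf9 cells and purified on Ni-NTA; 0.365 ng per vial. […] Product separated by lanthanum chloride precipitation and filtration, then scintillation counted.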

5'-nucleotidase [4] = target: T3, 5'-nucleotidase; experiment: Inhibition of CD73 in human MDA-MB-231 cell membranes using [2,8-3H]AMP as substrate measured after 25 mins by scintillation counting method
How it was run: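 MDA-MB-231 membranes (7.4 ng protein per vial) in 25 mM Tris, 140 mM NaCl, 25 mM NaH2PO4, pH 7.4. […] Stopped with cold LaCl3/acetate buffer pH 4.0 and filtered on GF/B. Background-subtracted and normalized to the uninhibited control.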

| SMILES | Ki (5'-nucleotidase [1]) | inhibition [2] | Ki (5'-nucleotidase [3]) | Ki (5'-nucleotidase [4]) |
| --- | --- | --- | --- | --- |
| Nc1ccnc2c1ncn2[C@@H]1O[C@H](COP(=O)(O)CP(=O)(O)O)[C@@H](O)[C@H]1O | > 1000 nM | 36% | – | – |
| O=c1ccn([C@@H]2O[C@H](COP(=O)(O)CP(=O)(O)O)[C@@H](O)[C@@H]2F)c(=O)[nH]1 | 1750 nM | > 50% | – | – |
| CO[C@@H]1[C@H](O)[C@@H](COP(=O)(O)CP(=O)(O)O)O[C@H]1n1cc(C)c(=O)[nH]c1=O | > 1000 nM | 3% | – | – |
| O=c1cc(O)ccn1[C@@H]1O[C@H](COP(=O)(O)CP(=O)(O)O)[C@@H](O)[C@H]1O | > 1000 nM | 19% | – | – |
| CO/N=c1/ccn([C@@H]2O[C@H](COP(=O)(O)CP(=O)(O)O)[C@@H](O)[C@H]2O)c(=O)[nH]1 | 257 nM | > 50% | – | – |
| Nc1nccc2c1ncn2[C@@H]1O[C@H](COP(=O)(O)CP(=O)(O)O)[C@@H](O)[C@H]1O | > 1000 nM | 36% | – | – |
| O=c1ccn([C@@H]2O[C@H](COP(=O)(O)CP(=O)(O)O)[C@@H](O)[C@H]2O)c(=O)[nH]1 | 1830 nM | > 50% | – | – |
| CCn1c(=O)n([C@@H]2O[C@H](COP(=O)(O)CP(=O)(O)O)[C@@H](O)[C@H]2O)cc/c1=N\OCc1ccccc1 | 262 nM | > 50% | – | – |
| Nc1ncnc2c1ncn2[C@@H]1O[C@H](COP(=O)(O)CP(=O)(O)O)C[C@H]1O | 1970 nM | > 50% | – | – |
| Nc1nc(=O)n([C@@H]2O[C@H](COP(=O)(O)CP(=O)(O)O)[C@@H](O)[C@H]2O)cc1F | 349 nM | > 50% | – | – |
| O=c1[nH]/c(=N\OCc2ccccc2)ccn1[C@@H]1O[C@H](COP(=O)(O)CP(=O)(O)O)[C@@H](O)[C@H]1O | 112 nM | > 50% | – | – |
| O=c1ccn([C@@H]2O[C@H](COP(=O)(O)CCP(=O)(O)O)[C@@H](O)[C@H]2O)c(=O)[nH]1 | > 1000 nM | 4% | – | – |
| O=c1ccn([C@H]2C[C@H](O)[C@@H](CO[P@@](=O)(O)CP(=O)(O)O)O2)c(=O)[nH]1 | > 1000 nM | 37% | – | – |
| [N-]=[N+]=N[C@@H]1[C@H](O)[C@@H](COP(=O)(O)CP(=O)(O)O)O[C@H]1n1ccc(=O)[nH]c1=O | > 1000 nM | 9% | – | – |
| Cc1cn([C@H]2C[C@H](O)[C@@H](COP(=O)(O)CP(=O)(O)O)O2)c(=O)[nH]c1=O | 639 nM | > 50% | – | – |
| O=c1ccn([C@@H]2O[C@H](COP(=O)(O)CP(=O)(O)O)[C@@H](O)[C@H]2F)c(=O)[nH]1 | > 1000 nM | 11% | – | – |
| Nc1ccn([C@H]2C[C@H](O)[C@@H](COP(=O)(O)CP(=O)(O)O)O2)c(=O)n1 | > 1000 nM | 18% | – | – |
| O=c1ccn([C@@H]2O[C@H](COP(=O)(O)CP(=O)(O)O)[C@@H](O)[C@H]2O)c(=O)n1Cc1ccccc1 | > 1000 nM | 3% | – | – |
| CCCn1c(=O)ccn([C@@H]2O[C@H](COP(=O)(O)CP(=O)(O)O)[C@@H](O)[C@H]2O)c1=O | > 1000 nM | 7% | – | – |
| Cc1cn([C@@H]2O[C@H](COP(=O)(O)CCP(=O)(O)O)[C@@H](O)[C@H]2O)c(=O)[nH]c1=O | > 1000 nM | 9% | – | – |
| O=c1[nH]/c(=N/OCc2ccccc2)c(F)cn1[C@@H]1O[C@H](COP(=O)(O)CP(=O)(O)O)[C@@H](O)[C@H]1O | 85.1 nM | > 50% | 15.9 nM | 16.6 nM |
| Nc1ncnc2c1ncn2[C@H]1C[C@H](O)[C@@H](COP(=O)(O)CP(=O)(O)O)O1 | > 1000 nM | 30% | – | – |
| Cc1cn([C@@H]2O[C@H](COP(=O)(O)CP(=O)(O)O)[C@@H](O)[C@H]2O)c(=O)[nH]/c1=N/OCc1ccccc1 | 321 nM | > 50% | – | – |

| SMILES | Ki (5'-nucleotidase [1]) | inhibition [2] | Ki (5'-nucleotidase [3]) | Ki (5'-nucleotidase [4]) |
| --- | --- | --- | --- | --- |
| C=C(Cl)c1cn([C@@H]2O[C@H](COP(=O)(O)CP(=O)(O)O)[C@@H](O)[C@H]2O)c(=O)[nH]c1=O | 424 nM | > 50% | – | – |
| O=c1[nH]c(=O)n([C@@H]2O[C@H](COP(=O)(O)CP(=O)(O)O)[C@@H](O)[C@H]2O)cc1I | 162 nM | > 50% | – | – |
| O=c1ccn([C@@]23C[C@H]2[C@H](COP(=O)(O)CP(=O)(O)O)[C@@H](O)[C@H]3O)c(=O)[nH]1 | > 1000 nM | 12% | – | – |
| CCn1c(=O)ccn([C@@H]2O[C@H](COP(=O)(O)CP(=O)(O)O)[C@@H](O)[C@H]2O)c1=O | > 1000 nM | 4% | – | – |
| O=c1ccn([C@@H]2O[C@H](COP(=O)(O)CP(=O)(O)O)[C@@H](O)[C@@H]2O)c(=O)[nH]1 | > 1000 nM | 8% | – | – |
| Nc1ncnc2c1ccn2[C@@H]1O[C@H](COP(=O)(O)CP(=O)(O)O)[C@@H](O)[C@H]1O | 88.6 nM | > 50% | – | – |
| CCOP(=O)(O)OP(=O)(O)OC[C@H]1O[C@@H](n2ccc(=O)[nH]c2=S)[C@H](O)[C@@H]1O | > 1000 nM | 10% | – | – |
| Cc1cn([C@@H]2O[C@H](COP(=O)(O)CP(=O)(O)O)[C@@H](O)[C@H]2O)c(=O)nc1N | 2030 nM | > 50% | – | – |
| O=c1[nH]/c(=N/OCc2ccccc2)ccn1[C@H]1C[C@H](O)[C@@H](COP(=O)(O)CP(=O)(O)O)O1 | 780 nM | > 50% | – | – |
| O=c1ccn([C@@H]2O[C@H](COP(=O)(O)CP(=O)(O)O)[C@@H](O)[C@H]2O)c(=S)[nH]1 | > 1000 nM | 7% | – | – |
| O=c1[nH]c(=O)n([C@@H]2O[C@H](COP(=O)(O)CP(=O)(O)O)[C@@H](O)[C@H]2O)cc1Br | 88.7 nM | > 50% | – | – |
| Cn1c(=O)ccn([C@@H]2O[C@H](COP(=O)(O)CP(=O)(O)O)[C@@H](O)[C@H]2O)c1=O | 1860 nM | > 50% | – | – |
| C=C(Cl)c1cn([C@@H]2O[C@H](COP(=O)(O)CP(=O)(O)O)[C@@H](O)[C@H]2O)c(=O)n(C)c1=O | 1050 nM | > 50% | – | – |
| Nc1nc(=O)n([C@@H]2O[C@H](COP(=O)(O)CP(=O)(O)O)[C@@H](O)[C@H]2O)cc1I | 502 nM | > 50% | – | – |
| Nc1ncnc2c1ncn2[C@@H]1O[C@H](COP(=O)(O)CP(=O)(O)O)[C@@H](O)[C@H]1N | > 1000 nM | 2% | – | – |
| Cc1cn([C@@H]2O[C@H](COP(=O)(O)CP(=O)(O)O)[C@@H](O)[C@H]2O)c(=O)[nH]c1=O | 338 nM | > 50% | – | – |
| N[C@@H]1[C@H](O)[C@@H](COP(=O)(O)CP(=O)(O)O)O[C@H]1n1ccc(=O)[nH]c1=O | > 1000 nM | 2% | – | – |
| O=c1cnn([C@@H]2O[C@H](COP(=O)(O)CP(=O)(O)O)[C@@H](O)[C@H]2O)c(=O)[nH]1 | > 1000 nM | 21% | – | – |
| O=c1[nH]c(=O)n([C@@H]2O[C@H](COP(=O)(O)CP(=O)(O)O)[C@@H](O)[C@H]2O)cc1Cl | 86.7 nM | > 50% | – | – |
| Nc1ccn([C@@H]2O[C@H](COP(=O)(O)CP(=O)(O)O)[C@@H](O)[C@H]2O)c(=O)n1 | 898 nM | > 50% | – | – |
| C#Cc1cn([C@@H]2O[C@H](COP(=O)(O)CP(=O)(O)O)[C@@H](O)[C@H]2O)c(=O)[nH]c1=O | 276 nM | > 50% | – | – |
| Nc1ncnc2c1ncn2[C@@H]1O[C@H](CO)[C@@H](OP(=O)(O)CP(=O)(O)O)[C@H]1N | > 1000 nM | 8% | – | – |
